Laboratory results published in ChEMBL document CHEMBL4118052, “Involvement of the Glucocorticoid Receptor in Pro-inflammatory Transcription Factor Inhibition by Daucane Esters from Laserpitium zernyi” (J Nat Prod, 2017).

Experiments:
[1] = Cytotoxicity against TNFalpha stimulated human A549 cells harboring NFkB-Luc assessed as cell viability at 30 uM preincubated for 1 hr followed by TNFalpha stimulation measured after 5 hrs by Cell-Titer Glo assay (reference value: 100%); assay type: cell-based; conditions: read-out: Activity
Summary of the method: (§1)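 A549 cells with stably integrated NF-κB-Luc seeded at 9000/well for 24 h, then exposed to compound (10, 30, 60 μM) or solvent. TNF given 1 h later, 5 h incubation. Cell Titer Glo ATP readout, with TNF-treated solvent group as 100%.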

[2] = target: T1, Glucocorticoid receptor (Homo sapiens) (UniProt P04150); assay: Modulation of glucocorticoid receptor in human A549 cells assessed as 0.1 uM dexamethasone-induced GRE-driven promoter activity at 10 uM by luciferase reporter gene assay (reference value: 100%); assay type: cell-based
T1 sequence (whole entry): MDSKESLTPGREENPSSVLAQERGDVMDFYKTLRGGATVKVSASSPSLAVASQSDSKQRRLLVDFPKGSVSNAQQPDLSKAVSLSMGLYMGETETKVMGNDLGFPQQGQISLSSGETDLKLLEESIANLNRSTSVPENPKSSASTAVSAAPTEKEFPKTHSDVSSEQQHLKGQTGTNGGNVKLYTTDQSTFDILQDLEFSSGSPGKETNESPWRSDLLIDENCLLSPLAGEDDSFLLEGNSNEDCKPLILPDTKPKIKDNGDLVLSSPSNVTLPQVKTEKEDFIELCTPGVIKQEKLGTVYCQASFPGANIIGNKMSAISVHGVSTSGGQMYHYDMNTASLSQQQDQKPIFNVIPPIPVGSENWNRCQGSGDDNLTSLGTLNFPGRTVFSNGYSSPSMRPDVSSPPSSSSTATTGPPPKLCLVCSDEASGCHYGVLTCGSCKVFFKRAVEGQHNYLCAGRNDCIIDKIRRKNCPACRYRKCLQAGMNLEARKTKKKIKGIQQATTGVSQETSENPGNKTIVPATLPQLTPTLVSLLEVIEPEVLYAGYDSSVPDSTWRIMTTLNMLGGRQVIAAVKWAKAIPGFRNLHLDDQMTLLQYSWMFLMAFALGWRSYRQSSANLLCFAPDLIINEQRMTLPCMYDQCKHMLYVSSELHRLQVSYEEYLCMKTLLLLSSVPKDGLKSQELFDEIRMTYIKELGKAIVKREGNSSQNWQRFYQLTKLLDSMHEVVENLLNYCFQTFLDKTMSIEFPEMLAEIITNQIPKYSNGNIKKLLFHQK
Summary of the method: (§2)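 A549 cells with a stably integrated GRE-dependent promoter-luciferase construct. Compound at 10 or 30 μM given together with dexamethasone at 0.1 or 0.01 μM. Luciferase expressed as % of Dex-induced expression with solvent alone. Mean ± SD of ≥3 independent replicates.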

[3] = Cytotoxicity against PMA stimulated human A549 cells harboring AP-1-Luc assessed as cell viability at 30 uM preincubated for 1 hr followed by PMA stimulation measured after 5 hrs by Cell-Titer Glo assay (reference value: 100%); assay type: cell-based; conditions: read-out: Activity
Summary of the method: (§3)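 AP-1-Luc A549 cells (9000/well) incubated 24 h, then compound (10, 30, 60 μM) or solvent added. PMA induction 1 h later, 5 h further incubation. Viability by Cell Titer Glo ATP luminescence. Solvent group treated with PMA set as 100%.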

[4] = target: T1, Glucocorticoid receptor (Homo sapiens); assay: Modulation of glucocorticoid receptor in human A549 cells assessed as 0.01 uM dexamethasone-induced GRE-driven promoter activity at 30 uM by luciferase reporter gene assay (reference value: 100%); assay type: cell-based; summary of the method: as §2
A549 [5] = assay: Cytotoxicity against TNFalpha stimulated human A549 cells harboring NFkB-Luc assessed as reduction in cell viability at 60 uM preincubated for 1 hr followed by TNFalpha stimulation measured after 5 hrs by Cell-Titer Glo assay relative to control; assay type: cell-based; conditions: a549, 5 h; summary of the method: as §1
[6] = Cytotoxicity against GR knockout human A549 cells harboring Neo-Luc assessed as cell viability at 30 uM by Cell-Titer Glo assay (reference value: 100%); assay type: cell-based; conditions: read-out: Activity
Summary of the method: (§4)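 NeoLuc A549 cells (9000/well) incubated 24 h, then test compound or solvent added; viability by Cell Titer Glo ATP luminescence, run by the same protocol as the reporter assays. Solvent-treated control taken as 100%.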

[7] = target: T1, Glucocorticoid receptor (Homo sapiens); assay: Modulation of glucocorticoid receptor in human A549 cells assessed as 0.1 uM dexamethasone-induced GRE-driven promoter activity at 30 uM by luciferase reporter gene assay (reference value: 100%); assay type: cell-based; summary of the method: as §2
A549 [8] = assay: Cytotoxicity against TNFalpha stimulated human A549 cells harboring NFkB-Luc assessed as reduction in cell viability preincubated for 1 hr followed by TNFalpha stimulation measured after 5 hrs by Cell-Titer Glo assay; assay type: cell-based; conditions: a549, 5 h; summary of the method: as §1
[9] = target: T1, Glucocorticoid receptor (Homo sapiens); assay: Modulation of glucocorticoid receptor in human A549 cells assessed as 0.01 uM dexamethasone-induced GRE-driven promoter activity at 10 uM by luciferase reporter gene assay (reference value: 100%); assay type: cell-based; summary of the method: as §2
A549 [10] = assay: Cytotoxicity against GR knockout human A549 cells harboring Neo-Luc assessed as reduction in cell viability at 60 uM by Cell-Titer Glo assay relative to control; assay type: cell-based; conditions: a549, 60 µM; summary of the method: as §4
A549 [11] = assay: Cytotoxicity against PMA stimulated human A549 cells harboring AP-1-Luc assessed as reduction in cell viability at 60 uM preincubated for 1 hr followed by PMA stimulation measured after 5 hrs by Cell-Titer Glo assay relative to control; assay type: cell-based; conditions: a549, 5 h; summary of the method: as §3
A549 [12] = assay: Cytotoxicity against PMA stimulated human A549 cells harboring AP-1-Luc assessed as reduction in cell viability preincubated for 1 hr followed by PMA stimulation measured after 5 hrs by Cell-Titer Glo assay; assay type: cell-based; conditions: a549, 5 h; summary of the method: as §3
A549 [13] = assay: Inhibition of TNFalpha-induced NFkB activity in GR knockout human A549 cells harboring NFkB-Luc assessed as NFkB activity at 30 uM preincubated for 1 hr followed by TNFalpha stimulation measured after 5 hrs by luciferase reporter gene assay (reference value: 100%); assay type: functional; design: scale not given: the % may be the effect or the level left
Summary of the method: (§5)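 GR-knockout A549 cells carrying stably integrated NF-κB-Luc. Pretreatment 1 h with compound (30 μM) or dexamethasone (1 μM), then TNF (200 IU/mL) for 5 h. Luciferase luminescence as % of TNF-induced solvent control.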

[14] = target: T1, Glucocorticoid receptor (Homo sapiens); assay: Modulation of glucocorticoid receptor in human A549 cells harboring AP-1-Luc assessed as reduction in PMA-induced AP-1 activity preincubated for 1 hr followed by PMA stimulation measured after 5 hrs by luciferase reporter gene assay; assay type: cell-based
Summary of the method: (§6)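 AP-1-Luc A549 cells (9000/well, 24 h) pretreated 1 h with compound (10–60 μM), dexamethasone 1 μM or solvent, then PMA-induced for 5 h. Luciferase activity as % of PMA-induced solvent group. One-way ANOVA with Tukey test.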

[15] = target: T1, Glucocorticoid receptor (Homo sapiens); assay: (§7) Modulation of glucocorticoid receptor in human A549 cells harboring NFkB-Luc assessed as reduction in TNFalpha-induced NFkB activity preincubated for 1 hr followed by TNFalpha stimulation measured after 5 hrs by luciferase reporter gene assay; assay type: cell-based
Summary of the method: (§8)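 A549 cells with stably integrated NF-κB-Luc (9000/well, 24 h) given compound at 10, 30 or 60 μM, dexamethasone 1 μM or solvent for 1 h. TNF (200 IU/mL) induction for 5 h, then luciferase read. Values as % of TNF-induced solvent control; four independent replicates; one-way ANOVA.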

[16] = target: T1, Glucocorticoid receptor (Homo sapiens); assay: Modulation of glucocorticoid receptor in human A549 cells assessed as TNFalpha-induced CCL2 production at 30 uM preincubated for 1 hr followed by TNFalpha stimulation measured after 5 hrs by ELISA (reference value: 100%); assay type: cell-based
Summary of the method: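 Basal (non-reporter) A549 cells treated with compound at 30 μM, then TNF (200 IU/mL). CCL2 protein in medium measured by ELISA, as % of TNF-treated solvent control. Mean ± SD of three independent replicates; Student's t test.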

[17] = target: T1, Glucocorticoid receptor (Homo sapiens); assay: Modulation of glucocorticoid receptor in human A549 cells harboring AP-1-Luc assessed as reduction in PMA-induced AP-1 activity by measuring AP-1 activity at 60 uM preincubated for 1 hr followed by PMA stimulation measured after 5 hrs by luciferase reporter gene assay (reference value: 100%); assay type: cell-based; design: scale not given: the % may be the effect or the level left; summary of the method: as §6
A549 [18] = assay: Inhibition of TNFalpha-induced NFkB activity in GR knockout human A549 cells harboring NFkB-Luc assessed as NFkB activity at 1 uM preincubated for 1 hr followed by TNFalpha stimulation measured after 5 hrs by luciferase reporter gene assay (reference value: 100%); assay type: functional; design: scale not given: the % may be the effect or the level left; summary of the method: as §5
[19] = Cytotoxicity against GR knockout human A549 cells harboring Neo-Luc assessed as cell viability at 60 uM by Cell-Titer Glo assay (reference value: 100%); assay type: cell-based; conditions: read-out: Activity; summary of the method: as §4
[20] = target: T1, Glucocorticoid receptor (Homo sapiens); assay: as §7, with “activity by measuring NFkB activity at 60 uM” for “activity”, “assay (reference value: 100%)” for “assay”; assay type: cell-based; design: scale not given: the % may be the effect or the level left; summary of the method: as §8
[21] = Cytotoxicity against TNFalpha stimulated human A549 cells harboring NFkB-Luc assessed as cell viability at 60 uM preincubated for 1 hr followed by TNFalpha stimulation measured after 5 hrs by Cell-Titer Glo assay (reference value: 100%); assay type: cell-based; conditions: read-out: Activity; summary of the method: as §1
[22] = Cytotoxicity against PMA stimulated human A549 cells harboring AP-1-Luc assessed as cell viability at 60 uM preincubated for 1 hr followed by PMA stimulation measured after 5 hrs by Cell-Titer Glo assay (reference value: 100%); assay type: cell-based; conditions: read-out: Activity; summary of the method: as §3

Activity [2] [%] | Activity [4] [%] | Activity [7] [%] | Activity [9] [%] | Activity [14] | Activity [15] | Activity [16] [%] | Activity [17] [%] | SMILES | viability at 5 h, 30 µM [1] [%] | viability at 5 h, 30 µM [3] [%] | Activity (A549 [5]) | viability at 30 µM [6] [%] | Activity (A549 [8]) | Activity (A549 [10]) | Activity (A549 [11]) | Activity (A549 [12]) | Activity (A549 [13]) [%] | also measured
> 90 | 77 | 80.9 | > 90 | Dose-dependent effect | Dose-dependent effect | – | – | C/C=C(/C)C(=O)O[C@@H]1C[C@@](O)(C(C)C)[C@@H]2CCC(C)=C[C@@H](O)[C@]21C | > 97 | > 97 | <= 10% | > 97 | Dose-dependent effect | <= 10% | <= 10% | Dose-dependent effect | 91.8 | –
> 90 | 83.5 | > 90 | > 90 | Dose-dependent effect | Dose-dependent effect | – | – | C/C=C(/C)C(=O)O[C@H]1C[C@@](C)(O)C(=O)[C@@H](OC(=O)/C(C)=C\C)[C@@]2(C)CC[C@@](O)(C(C)C)[C@H]12 | – | – | – | – | Dose-dependent effect | – | – | Dose-dependent effect | – | –
> 90 | 80.4 | 74.5 | > 90 | Dose-dependent effect | Dose-dependent effect | 70.1 | 41.4 | C/C=C(/C)C(=O)O[C@@H]1C=C(C)CC[C@]2(O)[C@@H](C(C)C)CC(=O)[C@]12C | > 97 | > 97 | <= 10% | > 97 | Dose-dependent effect | <= 10% | <= 10% | Dose-dependent effect | – | –

Continued, compound first:

SMILES | Activity [2] [%] | Activity [4] [%] | Activity [7] [%] | Activity [9] [%] | Activity [14] | Activity [15] | Activity [16] [%] | Activity [17] [%] | viability at 5 h, 30 µM [1] [%] | viability at 5 h, 30 µM [3] [%] | Activity (A549 [5]) | viability at 30 µM [6] [%] | Activity (A549 [8]) | Activity (A549 [10]) | Activity (A549 [11]) | Activity (A549 [12]) | Activity (A549 [13]) [%] | also measured
C/C=C(/C)C(=O)O[C@@H]1C[C@@](O)(C(C)C)[C@@H]2CC=C(C)C(=O)[C@@H](O)[C@]21C | > 90 | 52.8 | 71.6 | > 90 | Dose-dependent effect | Dose-dependent effect | – | – | – | – | – | – | Dose-dependent effect | – | – | Dose-dependent effect | – | –
C[C@@H]1C[C@H]2[C@@H]3CCC4=CC(=O)C=C[C@]4(C)[C@@]3(F)[C@@H](O)C[C@]2(C)[C@@]1(O)C(=O)CO [DEXAMETHASONE] | – | – | – | – | – | – | – | – | – | – | – | – | – | – | – | – | – | Activity (A549 [18]): 97.2%
C/C=C(/C)C(=O)O[C@@H]1C[C@@](O)(C(C)C)[C@@H]2CCC(C)=C[C@@H](OC(C)=O)[C@]21C | 78 | 48.9 | 67.1 | 70.1 | Dose-dependent effect | Dose-dependent effect | 72.1 | 41 | > 95 | > 95 | – | > 95 | Dose-dependent effect | – | – | Dose-dependent effect | 83.6 | viability at 60 µM [19]: 90%; Activity [20]: 52%; viability at 5 h, 60 µM [21]: 97.3%; viability at 5 h, 60 µM [22]: 93.4%
